Values joined by “and” are separate entries in the source; they are usually repeats but may differ in a detail not shown here. Equal values may be shown once.
Tests used:
Format in all cases: toxicity, cell-based
Fibroblast = assay: Multiplex assay against human fibroblast; conditions: number of replicates 2
In short: (§1)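 Phenotypes for tubulin, mitochondrial mass and membrane permeability are expressed as per cents of healthy-nucleus cells. Cells were stained live at seeding with Hoechst33342, BioTracker Green Microtubule Cytoskeleton Dye, MitoTracker Red and Annexin V Alexa Fluor 680, then imaged after compound addition on a CQ1 microscope at 37°C and 5% CO2. Machine-learning gating in CellPathfinder separated Hoechst high-intensity objects from normal cells, divided normal cells by nuclear state (healthy, pyknosed, fragmented) and divided pyknosed cells into mitotic or apoptotic.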

U2OS = assay: Multiplex assay against U2OS; conditions: human, number of replicates 2; in short: as §1
HEK-293T = assay: Multiplex assay against HEK293T; conditions: human, number of replicates 2; in short: as §1
[1] = 12 h, 1 µM, compound concentration 1 uM
[2] = 12 h, 10 µM, compound concentration 10 uM
[3] = 24 h, 1 µM, compound concentration 1 uM
[4] = 24 h, 10 µM, compound concentration 10 uM
[5] = 48 h, 1 µM, compound concentration 1 uM
[6] = 48 h, 10 µM, compound concentration 10 uM

CN(C)CCCN1c2ccccc2Sc2ccc(Cl)cc21.Cl [CHLORPROMAZINE HYDROCHLORIDE]
Population Apoptotic (%) (Fibroblast; [1]): 40% and 38%
Population Fragmented Nuclei (%) (Fibroblast; [1]): 16% and 14%
Population Healthy Nuclei (%) (Fibroblast; [1]): 51% and 64%
Population Hoechst High Intensity Objects (%) (Fibroblast; [1]): 0%
Population Membrane Permeable-Phenotype (%) (Fibroblast; [1]): 7% and 5%
Population Mitochondria Different-Phenotype (%) (Fibroblast; [1]): 1% and 2%
Population Mitotic Cells (%) (Fibroblast; [1]): 59% and 61%
Population Normal (%) (Fibroblast; [1]): 100%
Population Pyknosed Nuclei (%) (Fibroblast; [1]): 32% and 21%
Population Tubulin-Different-Phenotype (%) (Fibroblast; [1]): 14% and 13%
Total Cell Count (Fibroblast; [1]): 190 and 200
Population Apoptotic (%) (Fibroblast; [2]): 52% and 41%
Population Fragmented Nuclei (%) (Fibroblast; [2]): 15% and 22%
Population Healthy Nuclei (%) (Fibroblast; [2]): 65% and 62%
Population Hoechst High Intensity Objects (%) (Fibroblast; [2]): 0%
Population Membrane Permeable-Phenotype (%) (Fibroblast; [2]): 5% and 1%
Population Mitochondria Different-Phenotype (%) (Fibroblast; [2]): 5% and 9%
Population Mitotic Cells (%) (Fibroblast; [2]): 47% and 58%
Population Normal (%) (Fibroblast; [2]): 99% and 100%
Population Pyknosed Nuclei (%) (Fibroblast; [2]): 19% and 14%
Population Tubulin-Different-Phenotype (%) (Fibroblast; [2]): 45% and 36%
Total Cell Count (Fibroblast; [2]): 187 and 323
Population Apoptotic (%) (Fibroblast; [3]): 64% and 46%
Population Fragmented Nuclei (%) (Fibroblast; [3]): 15% and 17%
Population Healthy Nuclei (%) (Fibroblast; [3]): 58% and 66%
Population Hoechst High Intensity Objects (%) (Fibroblast; [3]): 0%
Population Membrane Permeable-Phenotype (%) (Fibroblast; [3]): 13% and 6%
Population Mitochondria Different-Phenotype (%) (Fibroblast; [3]): 1% and 3%
Population Mitotic Cells (%) (Fibroblast; [3]): 35% and 53%
Population Normal (%) (Fibroblast; [3]): 100%
Population Pyknosed Nuclei (%) (Fibroblast; [3]): 25% and 16%
Population Tubulin-Different-Phenotype (%) (Fibroblast; [3]): 23% and 12%
Total Cell Count (Fibroblast; [3]): 206 and 196
Population Apoptotic (%) (Fibroblast; [4]): 80% and 58%
Population Fragmented Nuclei (%) (Fibroblast; [4]): 15% and 24%
Population Healthy Nuclei (%) (Fibroblast; [4]): 72% and 65%
Population Hoechst High Intensity Objects (%) (Fibroblast; [4]): 1%
Population Membrane Permeable-Phenotype (%) (Fibroblast; [4]): 2% and 1%
Population Mitochondria Different-Phenotype (%) (Fibroblast; [4]): 16% and 15%
Population Mitotic Cells (%) (Fibroblast; [4]): 19% and 41%
Population Normal (%) (Fibroblast; [4]): 98%
Population Pyknosed Nuclei (%) (Fibroblast; [4]): 11% and 10%
Population Tubulin-Different-Phenotype (%) (Fibroblast; [4]): 49% and 42%
Total Cell Count (Fibroblast; [4]): 187 and 299
Population Apoptotic (%) (Fibroblast; [5]): 82% and 60%
Population Fragmented Nuclei (%) (Fibroblast; [5]): 19% and 15%
Population Healthy Nuclei (%) (Fibroblast; [5]): 60% and 71%
Population Hoechst High Intensity Objects (%) (Fibroblast; [5]): 0%
Population Membrane Permeable-Phenotype (%) (Fibroblast; [5]): 7% and 4%
Population Mitochondria Different-Phenotype (%) (Fibroblast; [5]): 4% and 1%
Population Mitotic Cells (%) (Fibroblast; [5]): 17% and 39%
Population Normal (%) (Fibroblast; [5]): 99%
Population Pyknosed Nuclei (%) (Fibroblast; [5]): 20% and 12%
Total Cell Count (Fibroblast; [5]): 195 and 226
Population Apoptotic (%) (Fibroblast; [6]): 73% and 90%
Population Fragmented Nuclei (%) (Fibroblast; [6]): 23% and 32%
Population Healthy Nuclei (%) (Fibroblast; [6]): 67% and 57%
Population Hoechst High Intensity Objects (%) (Fibroblast; [6]): 1% and 0%
Population Membrane Permeable-Phenotype (%) (Fibroblast; [6]): 2%
Population Mitochondria Different-Phenotype (%) (Fibroblast; [6]): 5% and 7%
Population Mitotic Cells (%) (Fibroblast; [6]): 26% and 9%
Population Normal (%) (Fibroblast; [6]): 99%
Population Pyknosed Nuclei (%) (Fibroblast; [6]): 9%
Population Tubulin-Different-Phenotype (%) (Fibroblast; [6]): 33% and 34%
Total Cell Count (Fibroblast; [6]): 201 and 323
Population Healthy Nuclei (%) (U2OS; [1]): 42% and 81%
Population Hoechst High Intensity Objects (%) (U2OS; [1]): 0%
Population Membrane Permeable-Phenotype (%) (U2OS; [1]): 0% and 1%
Population Mitochondria Different-Phenotype (%) (U2OS; [1]): 0% and 2%
Population Normal (%) (U2OS; [1]): 100%
Population Pyknosed Nuclei (%) (U2OS; [1]): 7% and 15%
Population Tubulin-Different-Phenotype (%) (U2OS; [1]): 100% and 81%
Population Healthy Nuclei (%) (U2OS; [2]): 49% and 77%
Population Hoechst High Intensity Objects (%) (U2OS; [2]): 0% and 1%
Population Membrane Permeable-Phenotype (%) (U2OS; [2]): 6% and 3%
Population Mitotic Cells (%) (U2OS; [2]): 80% and 36%
Population Normal (%) (U2OS; [2]): 100% and 98%
Population Pyknosed Nuclei (%) (U2OS; [2]): 8% and 17%
Population Tubulin-Different-Phenotype (%) (U2OS; [2]): 36% and 42%
Population Healthy Nuclei (%) (U2OS; [3]): 53% and 88%
Population Hoechst High Intensity Objects (%) (U2OS; [3]): 0%
Population Membrane Permeable-Phenotype (%) (U2OS; [3]): 0% and 2%
Population Mitochondria Different-Phenotype (%) (U2OS; [3]): 0% and 1%
Population Mitotic Cells (%) (U2OS; [3]): 0% and 24%
Population Normal (%) (U2OS; [3]): 100%
Population Pyknosed Nuclei (%) (U2OS; [3]): 0% and 9%
Population Tubulin-Different-Phenotype (%) (U2OS; [3]): 87% and 85%
Population Apoptotic (%) (U2OS; [4]): 63% and 64%
Population Healthy Nuclei (%) (U2OS; [4]): 39% and 73%
Population Hoechst High Intensity Objects (%) (U2OS; [4]): 0%
Population Membrane Permeable-Phenotype (%) (U2OS; [4]): 3%
Population Mitochondria Different-Phenotype (%) (U2OS; [4]): 12% and 19%
Population Mitotic Cells (%) (U2OS; [4]): 36% and 35%
Population Normal (%) (U2OS; [4]): 100% and 99%
Population Pyknosed Nuclei (%) (U2OS; [4]): 14% and 20%
Population Tubulin-Different-Phenotype (%) (U2OS; [4]): 32% and 51%
Population Healthy Nuclei (%) (U2OS; [5]): 55% and 88%
Population Hoechst High Intensity Objects (%) (U2OS; [5]): 0%
Population Normal (%) (U2OS; [5]): 100%
Population Pyknosed Nuclei (%) (U2OS; [5]): 3% and 7%
Population Tubulin-Different-Phenotype (%) (U2OS; [5]): 100% and 88%
Population Apoptotic (%) (U2OS; [6]): 92% and 74%
Population Healthy Nuclei (%) (U2OS; [6]): 34% and 66%
Population Hoechst High Intensity Objects (%) (U2OS; [6]): 0%
Population Membrane Permeable-Phenotype (%) (U2OS; [6]): 7% and 4%
Population Mitochondria Different-Phenotype (%) (U2OS; [6]): 7%
Population Normal (%) (U2OS; [6]): 100% and 99%
Population Pyknosed Nuclei (%) (U2OS; [6]): 16% and 24%
Population Tubulin-Different-Phenotype (%) (U2OS; [6]): 51% and 55%
Population Apoptotic (%) (HEK-293T; [1]): 54% and 40%
Population Fragmented Nuclei (%) (HEK-293T; [1]): 3% and 4%
Population Healthy Nuclei (%) (HEK-293T; [1]): 81% and 82%
Population Hoechst High Intensity Objects (%) (HEK-293T; [1]): 13% and 8%
Population Membrane Permeable-Phenotype (%) (HEK-293T; [1]): 1% and 2%
Population Mitochondria Different-Phenotype (%) (HEK-293T; [1]): 25% and 15%
Population Mitotic Cells (%) (HEK-293T; [1]): 45% and 59%
Population Normal (%) (HEK-293T; [1]): 86% and 91%
Population Pyknosed Nuclei (%) (HEK-293T; [1]): 14% and 12%
Population Tubulin-Different-Phenotype (%) (HEK-293T; [1]): 53% and 48%
Total Cell Count (HEK-293T; [1]): 443 and 595
Population Apoptotic (%) (HEK-293T; [2]): 55%
Population Fragmented Nuclei (%) (HEK-293T; [2]): 1% and 2%
Population Healthy Nuclei (%) (HEK-293T; [2]): 80% and 78%
Population Hoechst High Intensity Objects (%) (HEK-293T; [2]): 9% and 6%
Population Membrane Permeable-Phenotype (%) (HEK-293T; [2]): 2%
Population Mitochondria Different-Phenotype (%) (HEK-293T; [2]): 40% and 53%
Population Mitotic Cells (%) (HEK-293T; [2]): 44%
Population Normal (%) (HEK-293T; [2]): 90% and 93%
Population Pyknosed Nuclei (%) (HEK-293T; [2]): 17% and 19%
Population Tubulin-Different-Phenotype (%) (HEK-293T; [2]): 83% and 88%
Total Cell Count (HEK-293T; [2]): 580 and 531
Population Apoptotic (%) (HEK-293T; [3]): 57% and 47%
Population Fragmented Nuclei (%) (HEK-293T; [3]): 7% and 5%
Population Healthy Nuclei (%) (HEK-293T; [3]): 80% and 88%
Population Hoechst High Intensity Objects (%) (HEK-293T; [3]): 5% and 7%
Population Membrane Permeable-Phenotype (%) (HEK-293T; [3]): 1%
Population Mitochondria Different-Phenotype (%) (HEK-293T; [3]): 12% and 4%
Population Mitotic Cells (%) (HEK-293T; [3]): 42% and 52%
Population Normal (%) (HEK-293T; [3]): 94% and 92%
Population Pyknosed Nuclei (%) (HEK-293T; [3]): 11% and 6%
Population Tubulin-Different-Phenotype (%) (HEK-293T; [3]): 36% and 29%
Total Cell Count (HEK-293T; [3]): 621 and 951
Population Apoptotic (%) (HEK-293T; [4]): 67% and 63%
Population Fragmented Nuclei (%) (HEK-293T; [4]): 4%
Population Healthy Nuclei (%) (HEK-293T; [4]): 81% and 82%
Population Hoechst High Intensity Objects (%) (HEK-293T; [4]): 6% and 9%
Population Membrane Permeable-Phenotype (%) (HEK-293T; [4]): 1%
Population Mitochondria Different-Phenotype (%) (HEK-293T; [4]): 46% and 48%
Population Mitotic Cells (%) (HEK-293T; [4]): 32% and 36%
Population Normal (%) (HEK-293T; [4]): 93% and 90%
Population Pyknosed Nuclei (%) (HEK-293T; [4]): 14% and 13%
Population Tubulin-Different-Phenotype (%) (HEK-293T; [4]): 86% and 82%
Total Cell Count (HEK-293T; [4]): 619 and 581
Population Apoptotic (%) (HEK-293T; [5]): 31% and 16%
Population Fragmented Nuclei (%) (HEK-293T; [5]): 9% and 8%
Population Healthy Nuclei (%) (HEK-293T; [5]): 85% and 87%
Population Hoechst High Intensity Objects (%) (HEK-293T; [5]): 8% and 10%
Population Membrane Permeable-Phenotype (%) (HEK-293T; [5]): 5% and 3%
Population Mitochondria Different-Phenotype (%) (HEK-293T; [5]): 1% and 0%
Population Mitotic Cells (%) (HEK-293T; [5]): 68% and 83%
Population Normal (%) (HEK-293T; [5]): 91% and 89%
Population Pyknosed Nuclei (%) (HEK-293T; [5]): 5% and 3%
Population Tubulin-Different-Phenotype (%) (HEK-293T; [5]): 14% and 11%
Total Cell Count (HEK-293T; [5]): 1435 and 2116
Population Apoptotic (%) (HEK-293T; [6]): 44% and 58%
Population Fragmented Nuclei (%) (HEK-293T; [6]): 5% and 6%
Population Healthy Nuclei (%) (HEK-293T; [6]): 86% and 85%
Population Hoechst High Intensity Objects (%) (HEK-293T; [6]): 9% and 10%
Population Membrane Permeable-Phenotype (%) (HEK-293T; [6]): 4% and 6%
Population Mitochondria Different-Phenotype (%) (HEK-293T; [6]): 8% and 12%
Population Mitotic Cells (%) (HEK-293T; [6]): 55% and 41%
Population Normal (%) (HEK-293T; [6]): 90% and 89%
Population Pyknosed Nuclei (%) (HEK-293T; [6]): 8%
Population Tubulin-Different-Phenotype (%) (HEK-293T; [6]): 64% and 60%
Total Cell Count (HEK-293T; [6]): 952 and 839
